The source made the active and inactive calls. No cut-off for these calls is given here.
Assays:
[1] = target: Tyrosine-protein kinase JAK2 (Homo sapiens) (UniProt O60674); assay: Inhibition of JAK2 (unknown origin) assessed as residual activity at 50 uM relative to control
Outline: (§1)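 Selectivity profiling against a panel of 44 human kinases. For each kinase, ATP was set to that kinase's Km. Values are residual activity in duplicate assays.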

[2] = target: Tyrosine-protein kinase Yes (Homo sapiens) (UniProt P07947); assay: Inhibition of YES (unknown origin) assessed as residual activity at 50 uM relative to control
Outline: (§2)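 Profiling panel of 44 human kinases. ATP set to each kinase's Km. Run in duplicate; duplicates within 15–17% of each other.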

[3] = target: Inhibitor of nuclear factor kappa-B kinase subunit alpha (Homo sapiens) (UniProt O15111); assay: Inhibition of IKKalpha (unknown origin) assessed as residual activity at 50 uM relative to control; outline: as §1
Sequence of Inhibitor of nuclear factor kappa-B kinase subunit alpha (Homo sapiens) (O15111 whole entry): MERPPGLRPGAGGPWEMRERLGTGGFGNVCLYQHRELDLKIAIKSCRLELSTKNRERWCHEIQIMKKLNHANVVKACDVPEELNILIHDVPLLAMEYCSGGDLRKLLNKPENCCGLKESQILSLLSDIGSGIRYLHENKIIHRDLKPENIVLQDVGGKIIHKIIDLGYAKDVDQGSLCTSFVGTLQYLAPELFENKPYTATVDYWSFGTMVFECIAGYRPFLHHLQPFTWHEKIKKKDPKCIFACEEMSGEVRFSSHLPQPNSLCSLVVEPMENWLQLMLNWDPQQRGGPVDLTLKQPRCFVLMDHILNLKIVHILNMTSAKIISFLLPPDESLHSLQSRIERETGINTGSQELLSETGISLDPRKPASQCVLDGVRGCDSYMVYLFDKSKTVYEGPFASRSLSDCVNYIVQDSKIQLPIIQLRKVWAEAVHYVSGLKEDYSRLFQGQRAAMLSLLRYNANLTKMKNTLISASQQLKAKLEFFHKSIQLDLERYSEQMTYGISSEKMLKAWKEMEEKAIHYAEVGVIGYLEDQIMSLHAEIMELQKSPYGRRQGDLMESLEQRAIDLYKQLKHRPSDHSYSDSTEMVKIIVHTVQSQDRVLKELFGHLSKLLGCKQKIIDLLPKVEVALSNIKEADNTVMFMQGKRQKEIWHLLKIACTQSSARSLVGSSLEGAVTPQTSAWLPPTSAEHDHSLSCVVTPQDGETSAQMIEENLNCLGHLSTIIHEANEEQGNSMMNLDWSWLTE

[4] = target: CDK6/cyclin D3 (Homo sapiens) (UniProt P30281+Q00534); assay: Inhibition of CDK6/cyclin D3 (unknown origin) assessed as residual activity at 50 uM relative to control; assay type: protein-complex assay; outline: as §1
[5] = target: T1, Casein kinase II subunit alpha (Homo sapiens, UniProt P68400); assay: Inhibition of recombinant human GST-tagged CK2alpha in presence of ATP by radiometric kinase assay
Target sequence in this assay (P68400 whole entry): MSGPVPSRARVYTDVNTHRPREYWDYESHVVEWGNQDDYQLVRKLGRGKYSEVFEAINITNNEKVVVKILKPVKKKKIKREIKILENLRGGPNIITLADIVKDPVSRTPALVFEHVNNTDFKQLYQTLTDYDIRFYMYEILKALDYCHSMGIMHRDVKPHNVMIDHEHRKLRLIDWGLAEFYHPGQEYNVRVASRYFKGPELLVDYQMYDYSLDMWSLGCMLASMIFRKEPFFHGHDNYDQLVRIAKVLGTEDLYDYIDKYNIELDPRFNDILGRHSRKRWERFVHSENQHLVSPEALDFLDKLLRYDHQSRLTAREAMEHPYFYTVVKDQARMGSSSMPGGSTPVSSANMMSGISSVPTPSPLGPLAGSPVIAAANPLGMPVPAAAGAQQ

[6] = target: Calcium/calmodulin-dependent protein kinase type 1 (Homo sapiens) (UniProt Q14012); assay: Inhibition of CAMK1 (unknown origin) assessed as residual activity at 50 uM relative to control; outline: as §1
[7] = target: Homeodomain-interacting protein kinase 1 (Homo sapiens) (UniProt Q86Z02); assay: Inhibition of HIPK1 (unknown origin) assessed as residual activity at 50 uM relative to control; outline: as §1
[8] = target: Homeodomain-interacting protein kinase 2 (Homo sapiens) (UniProt Q9H2X6); assay: Inhibition of HIPK2 (unknown origin) assessed as residual activity at 50 uM relative to control; outline: as §1
[9] = target: Serine/threonine-protein kinase PAK 2 (Homo sapiens) (UniProt Q13177); assay: Inhibition of PAK2 (unknown origin) assessed as residual activity at 50 uM relative to control; outline: as §1
Sequence of Serine/threonine-protein kinase PAK 2 (Homo sapiens) (Q13177 whole entry): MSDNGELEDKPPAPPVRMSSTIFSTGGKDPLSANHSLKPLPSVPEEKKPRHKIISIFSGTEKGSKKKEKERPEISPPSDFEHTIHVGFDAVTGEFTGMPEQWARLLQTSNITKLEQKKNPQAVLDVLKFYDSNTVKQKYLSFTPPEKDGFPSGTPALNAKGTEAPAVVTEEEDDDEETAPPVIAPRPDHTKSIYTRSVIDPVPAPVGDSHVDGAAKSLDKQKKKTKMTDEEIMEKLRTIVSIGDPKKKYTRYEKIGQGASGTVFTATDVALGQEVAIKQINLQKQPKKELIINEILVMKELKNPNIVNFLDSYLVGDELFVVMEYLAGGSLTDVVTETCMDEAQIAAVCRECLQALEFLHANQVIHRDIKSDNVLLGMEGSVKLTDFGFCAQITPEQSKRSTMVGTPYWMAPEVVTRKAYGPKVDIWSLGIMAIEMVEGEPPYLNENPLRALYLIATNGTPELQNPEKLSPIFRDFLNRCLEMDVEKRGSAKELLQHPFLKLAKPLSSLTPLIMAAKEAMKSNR

Homo sapiens = species: Homo sapiens; assay: Inhibition of PKA (unknown origin) assessed as residual activity at 50 uM relative to control; outline: as §1
[10] = target: Fibroblast growth factor receptor 1 (Homo sapiens) (UniProt P11362); assay: Inhibition of FGFR1 (unknown origin) assessed as residual activity at 50 uM relative to control; outline: as §1
[11] = target: Glycogen synthase kinase-3 beta (Homo sapiens) (UniProt P49841); assay: Inhibition of GSK3beta (unknown origin) assessed as residual activity at 50 uM relative to control; outline: as §1
[12] = target: Serine/threonine-protein kinase Chk2 (Homo sapiens) (UniProt O96017); assay: Inhibition of CHK2 (unknown origin) assessed as residual activity at 50 uM relative to control; outline: as §1
Sequence of Serine/threonine-protein kinase Chk2 (Homo sapiens) (O96017 whole entry): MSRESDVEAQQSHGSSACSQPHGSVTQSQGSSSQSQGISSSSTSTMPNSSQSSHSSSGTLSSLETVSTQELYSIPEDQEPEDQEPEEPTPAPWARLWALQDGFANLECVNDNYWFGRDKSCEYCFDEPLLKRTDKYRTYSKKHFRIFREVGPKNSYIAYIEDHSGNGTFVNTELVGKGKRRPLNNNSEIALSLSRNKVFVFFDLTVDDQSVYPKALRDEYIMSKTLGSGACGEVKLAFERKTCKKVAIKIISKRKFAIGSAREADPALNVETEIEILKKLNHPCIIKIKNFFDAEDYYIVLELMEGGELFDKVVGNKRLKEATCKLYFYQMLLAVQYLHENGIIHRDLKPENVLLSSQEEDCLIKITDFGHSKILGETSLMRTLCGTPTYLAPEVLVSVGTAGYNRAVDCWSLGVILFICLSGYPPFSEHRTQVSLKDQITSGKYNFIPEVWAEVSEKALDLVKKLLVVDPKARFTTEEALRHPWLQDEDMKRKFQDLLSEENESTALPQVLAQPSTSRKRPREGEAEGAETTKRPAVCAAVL

[13] = target: Mast/stem cell growth factor receptor Kit (Homo sapiens) (UniProt P10721); assay: Inhibition of cKIT (unknown origin) assessed as residual activity at 50 uM relative to control; outline: as §2
[14] = target: Serine/threonine-protein kinase STK11 (Homo sapiens) (UniProt Q15831); assay: Inhibition of LKB1 (unknown origin) assessed as residual activity at 50 uM relative to control; outline: as §1
[15] = target: 5'-AMP-activated protein kinase catalytic subunit alpha-1 (Homo sapiens) (UniProt Q13131); assay: Inhibition of AMPKalpha1 (unknown origin) assessed as residual activity at 50 uM relative to control; outline: as §1
Sequence of 5'-AMP-activated protein kinase catalytic subunit alpha-1 (Homo sapiens) (Q13131 whole entry, looked up): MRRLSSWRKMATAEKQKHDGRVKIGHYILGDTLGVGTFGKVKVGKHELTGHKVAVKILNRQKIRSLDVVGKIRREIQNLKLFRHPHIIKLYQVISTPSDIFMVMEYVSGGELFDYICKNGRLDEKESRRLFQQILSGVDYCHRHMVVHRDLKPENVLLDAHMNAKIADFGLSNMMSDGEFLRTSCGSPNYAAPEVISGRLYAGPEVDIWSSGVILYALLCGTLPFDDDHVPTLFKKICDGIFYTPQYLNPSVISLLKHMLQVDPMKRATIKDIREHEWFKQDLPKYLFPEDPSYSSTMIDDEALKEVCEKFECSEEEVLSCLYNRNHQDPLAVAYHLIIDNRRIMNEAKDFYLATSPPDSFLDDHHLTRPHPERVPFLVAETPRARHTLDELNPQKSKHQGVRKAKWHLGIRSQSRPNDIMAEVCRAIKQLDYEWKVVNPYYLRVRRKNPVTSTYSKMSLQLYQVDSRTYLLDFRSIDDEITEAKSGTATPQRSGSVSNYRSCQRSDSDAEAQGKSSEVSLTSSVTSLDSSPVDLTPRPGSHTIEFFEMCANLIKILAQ

[16] = target: CDK2/Cyclin A2 (Homo sapiens) (UniProt P24941+P20248); assay: Inhibition of CDK2/cyclin A (unknown origin) assessed as residual activity at 50 uM relative to control; assay type: protein-complex assay; outline: as §1
[17] = target: RAC-alpha serine/threonine-protein kinase (Homo sapiens) (UniProt P31749); assay: Inhibition of PKBalpha (unknown origin) assessed as residual activity at 50 uM relative to control; outline: as §2
Sequence of RAC-alpha serine/threonine-protein kinase (Homo sapiens) (P31749 whole entry): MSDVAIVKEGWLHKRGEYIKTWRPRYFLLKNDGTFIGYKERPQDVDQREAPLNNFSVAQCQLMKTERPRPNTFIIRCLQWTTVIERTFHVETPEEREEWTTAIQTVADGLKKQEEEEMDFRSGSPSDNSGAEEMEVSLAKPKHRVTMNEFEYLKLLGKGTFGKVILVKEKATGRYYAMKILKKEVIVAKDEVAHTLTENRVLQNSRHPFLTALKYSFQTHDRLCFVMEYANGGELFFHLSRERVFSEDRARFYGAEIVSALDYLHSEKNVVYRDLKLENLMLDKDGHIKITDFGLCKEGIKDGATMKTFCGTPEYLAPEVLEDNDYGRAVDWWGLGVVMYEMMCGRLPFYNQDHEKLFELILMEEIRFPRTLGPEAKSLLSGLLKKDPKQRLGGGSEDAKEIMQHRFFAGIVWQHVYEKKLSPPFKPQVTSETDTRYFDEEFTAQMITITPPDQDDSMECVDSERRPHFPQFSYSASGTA

[18] = target: Casein kinase II alpha/beta (Homo sapiens) (UniProt P67870+P68400); assay: Inhibition of recombinant human GST-tagged CK2alpha2/CK2beta2 at 20 uM in presence of ATP and increasing CK2beta levels by radiometric kinase assay; assay type: protein-complex assay
Sequence of Casein kinase II alpha/beta (Homo sapiens) (P67870 2-215 limits assumed): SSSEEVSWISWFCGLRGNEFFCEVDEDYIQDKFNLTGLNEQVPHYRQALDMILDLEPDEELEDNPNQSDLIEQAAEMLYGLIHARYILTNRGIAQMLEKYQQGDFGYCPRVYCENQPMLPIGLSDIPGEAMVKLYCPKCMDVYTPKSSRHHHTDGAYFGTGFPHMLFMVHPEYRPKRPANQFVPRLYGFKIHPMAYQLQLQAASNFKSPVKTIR
Sequence of Casein kinase II alpha/beta (Homo sapiens) (P68400 whole entry partner): as the sequence (P68400 whole entry) above
Outline: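 CK2α fixed at 150 nM and inhibitor fixed at 20 μM. CK2β was titrated at increasing concentrations and activity was read in the radiometric assay.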

[19] = target: RAF proto-oncogene serine/threonine-protein kinase (Homo sapiens) (UniProt P04049); assay: Inhibition of cRAF (unknown origin) assessed as residual activity at 50 uM relative to control; outline: as §2
[20] = target: Platelet-derived growth factor receptor alpha (Homo sapiens) (UniProt P16234); assay: Inhibition of PDGFRalpha (unknown origin) assessed as residual activity at 50 uM relative to control; outline: as §1
[21] = target: Ribosomal protein S6 kinase alpha-1 (Homo sapiens) (UniProt Q15418); assay: Inhibition of RSK1 (unknown origin) assessed as residual activity at 50 uM relative to control; outline: as §2
[22] = target: Tyrosine-protein kinase Fyn (Homo sapiens) (UniProt P06241); assay: Inhibition of FYN (unknown origin) assessed as residual activity at 50 uM relative to control; outline: as §1
[23] = target: Protein kinase C alpha type (Homo sapiens) (UniProt P17252); assay: Inhibition of PKCalpha (unknown origin) assessed as residual activity at 50 uM relative to control; outline: as §2
[24] = target: T1, Casein kinase II subunit alpha; assay: Inhibition of CK2alpha (unknown origin) assessed as residual activity at 50 uM relative to control; outline: as §1
Target sequence in this assay (P68400 whole entry, looked up): as the sequence (P68400 whole entry) above

[25] = target: Ephrin type-A receptor 4 (Homo sapiens) (UniProt P54764); assay: Inhibition of EPHA4 (unknown origin) assessed as residual activity at 50 uM relative to control; outline: as §1
Sequence of Ephrin type-A receptor 4 (Homo sapiens) (P54764 whole entry): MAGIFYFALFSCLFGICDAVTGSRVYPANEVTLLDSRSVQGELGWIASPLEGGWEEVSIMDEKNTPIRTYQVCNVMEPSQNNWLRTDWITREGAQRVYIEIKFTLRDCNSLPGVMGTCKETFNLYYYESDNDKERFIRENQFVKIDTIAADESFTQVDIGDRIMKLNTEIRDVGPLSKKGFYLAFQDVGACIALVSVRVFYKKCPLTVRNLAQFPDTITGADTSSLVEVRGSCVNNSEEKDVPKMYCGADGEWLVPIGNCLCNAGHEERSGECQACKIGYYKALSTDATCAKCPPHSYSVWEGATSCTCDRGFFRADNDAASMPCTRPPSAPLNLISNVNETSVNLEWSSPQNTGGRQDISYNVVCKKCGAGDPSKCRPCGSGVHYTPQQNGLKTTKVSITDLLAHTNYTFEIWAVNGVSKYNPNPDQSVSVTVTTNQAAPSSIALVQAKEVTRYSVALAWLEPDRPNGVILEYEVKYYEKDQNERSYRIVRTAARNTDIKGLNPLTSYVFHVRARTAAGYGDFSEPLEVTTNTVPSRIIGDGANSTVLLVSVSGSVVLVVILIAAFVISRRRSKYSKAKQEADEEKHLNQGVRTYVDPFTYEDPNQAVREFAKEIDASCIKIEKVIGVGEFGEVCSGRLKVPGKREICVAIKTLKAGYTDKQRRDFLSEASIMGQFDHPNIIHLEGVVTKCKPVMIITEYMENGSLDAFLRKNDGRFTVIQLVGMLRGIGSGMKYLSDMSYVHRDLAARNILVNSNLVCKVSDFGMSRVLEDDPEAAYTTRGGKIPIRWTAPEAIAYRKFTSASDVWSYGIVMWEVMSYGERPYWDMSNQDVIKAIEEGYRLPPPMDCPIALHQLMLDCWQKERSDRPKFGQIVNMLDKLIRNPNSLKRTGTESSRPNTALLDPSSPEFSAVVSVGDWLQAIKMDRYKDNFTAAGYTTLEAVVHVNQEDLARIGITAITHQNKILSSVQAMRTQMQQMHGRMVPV

[26] = target: Rho-associated protein kinase 1 (Homo sapiens) (UniProt Q13464); assay: Inhibition of ROCK1 (unknown origin) assessed as residual activity at 50 uM relative to control; outline: as §2
[27] = target: Tyrosine-protein kinase ABL1 (Homo sapiens) (UniProt P00519); assay: Inhibition of ABL (unknown origin) assessed as residual activity at 50 uM relative to control; outline: as §1
[28] = target: Insulin receptor (Homo sapiens) (UniProt P06213); assay: Inhibition of activated IR (unknown origin) assessed as residual activity at 50 uM relative to control; outline: as §2
[29] = target: Dual specificity mitogen-activated protein kinase kinase 1 (Homo sapiens) (UniProt Q02750); assay: Inhibition of MEK1 (unknown origin) assessed as residual activity at 50 uM relative to control; outline: as §1
[30] = target: Proto-oncogene tyrosine-protein kinase Src (Homo sapiens) (UniProt P12931); assay: Inhibition of cSRC (unknown origin) assessed as residual activity at 50 uM relative to control; outline: as §2
[31] = target: Mitogen-activated protein kinase 1 (Homo sapiens) (UniProt P28482); assay: Inhibition of MAPK1 (unknown origin) assessed as residual activity at 50 uM relative to control; outline: as §1
[32] = target: Aurora kinase A (Homo sapiens) (UniProt O14965); assay: Inhibition of aurora A (unknown origin) assessed as residual activity at 50 uM relative to control
Sequence of Aurora kinase A (Homo sapiens) (O14965 whole entry, looked up): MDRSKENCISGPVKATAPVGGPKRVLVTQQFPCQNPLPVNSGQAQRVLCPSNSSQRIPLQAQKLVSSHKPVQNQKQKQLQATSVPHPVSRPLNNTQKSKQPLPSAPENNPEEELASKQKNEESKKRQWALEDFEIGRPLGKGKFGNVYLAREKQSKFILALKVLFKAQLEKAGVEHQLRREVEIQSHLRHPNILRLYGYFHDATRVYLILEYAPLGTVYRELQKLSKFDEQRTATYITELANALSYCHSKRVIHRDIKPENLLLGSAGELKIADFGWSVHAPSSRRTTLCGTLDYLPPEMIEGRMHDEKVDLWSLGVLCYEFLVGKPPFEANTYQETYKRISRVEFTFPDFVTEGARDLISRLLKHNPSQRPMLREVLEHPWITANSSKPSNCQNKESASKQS

[33] = target: Epidermal growth factor receptor (Homo sapiens) (UniProt P00533); assay: Inhibition of EGFR (unknown origin) assessed as residual activity at 50 uM relative to control; outline: as §1

For `O=C(O)c1ccc(Nc2nc(-c3cccc([N+](=O)[O-])c3)cs2)cc1`, the Activity [1] was 104%, the Activity [2] was 100% and the Activity [3] was 103%. It also gave an Activity [4] of 95%, an IC50 [5] of 7 µM and an Activity [6] of 101%. The Activity [7] was 97%, the Activity [8] was 83% and the Activity [9] was 102%. It also gave an Activity (Homo sapiens) of 87%, an Activity [10] of 97% and an Activity [11] of 79%. It also gave an Activity [12] of 89%, an Activity [13] of 87% and an Activity [14] of 85%. The Activity [15] was 71%, the Activity [16] was 86% and the Activity [17] was 85%. For the same molecule, the inhibition [18] was “Active”, the Activity [19] was 92% and the Activity [20] was 65%. For the same molecule, the Activity [21] was 99%, the Activity [22] was 97% and the Activity [23] was 86%. The Activity [24] was 0%, the Activity [25] was 45% and the Activity [26] was 100%. For the same molecule, the Activity [27] was 104%, the Activity [28] was 93% and the Activity [29] was 103%. It also gave an Activity [30] of 97%, an Activity [31] of 84% and an Activity [32] of 79%. The Activity [33] was 26%.
